An excerpt weighted towards active compounds, which were near 1.9% of everything screened.
PLCb3 inh: PLC-beta3 (human) inhibition, primary screen; Q01970; Purified PLC-beta3, fluorogenic substrate, fluorescence; inhibition, % at 12.2 µM; 370,000 compounds, 0.18% hits; AID 720704; in the data active = inhibition above about 11%;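 note: 0% = median of compound wells on plate and 100% = full blocker control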
PLCg1 inh: blocks human PLC-gamma1 enzyme activity | P19174 | purified PLC-gamma1, fluorogenic substrate, fluorescence | inhibition, % at 12.2 µM | 370,000 compounds, 0.84% hits | AID 720700
proCasp3 act: activates human procaspase-3; P42574; recombinant procaspase-3 D3A, Ac-DEVD-pNA absorbance 405 nm; activation, % at 8.5 µM; 330,000 compounds, 0.11% hits;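 active = activation above the mean of all tested compounds plus 3 SD, cut at about 21% in these data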;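 note: 0% = DMSO alone and 100% = DMSO wells spiked with extra 5 µM PC-3 D3A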
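Test system: Procaspase-3 D3A mutant; medium: Zinc-free HEPES/NaCl buffer with 0.01% Triton X-100 at pH 7.4; reagent: DEVD-pNA substrate; doses: one concentration, 8.5 µM nominal, 0.8% DMSO; times: 1 h preincubation plus 2 h reaction at 25 °C; signal: Epi-absorbance at 405 nm of released p-nitroaniline, 0 and 120 min; replicates: singlicate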
sPLA2-III inh: Inhibits HGIII-sPLA2 liposome hydrolysis, primary screen; Q9NZ20; QFRET BODIPY PC-A2 liposome hydrolysis, fluorescence; inhibition, % at 12.2 µM; 370,000 compounds, 0.56% hits;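 active = inhibition above mean plus 3 SD of compounds lying within the high and low control bounds, cut at about 19% in these data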;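 note: 0% = median of test compound wells and 100% = no enzyme DMSO wells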
procasp7 counter: counter-screen for procaspase-3 activators: activators of human procaspase-7; recombinant procaspase-7, Ac-DEVD-pNA absorbance 405 nm; D23A/D198A/D206A triple mutant, cannot self-cleave; scale: DMSO 0, 5 µM enzyme 100; activation, % at 8.5 µM; 330,000 compounds, 0.093% hits;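 active = percent activation above the screen-wide mean plus 3 SD, cut at about 25% in these data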
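buffer or medium = Zinc-free HEPES/NaCl buffer, pH 7.4 | material = Procaspase-7 triple mutant (PC-7 D3A) | input = 2 µM procaspase-7 mutant as dispensed | signal = Epi-absorbance of released pNA at 405 nm, two timepoints | timing = 1 h preincubation, 2 h reaction | replicates = singlicate compound testing | evaluation = % activation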
Arrestin-AP2 inh: human beta-arrestin and AP2 interaction inhibition. FITC-arrestin peptide / GST-AP2 beads, flow cytometry; AP2 beta2 appendage carries R879A mutation. inhibition, % at 10 µM. 340,000 compounds, 0.31% hits;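 active = inhibition above a set limit, near 3 SD of compounds lacking own fluorescence, cut at about 54% in these data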;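 note: plate controls were DMSO wells for no effect and 5 µM unlabelled arrestin peptide for full effect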
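Material – AP2 appendage R879A on GSH beads · Buffer or medium – PBS with 0.05% Tween 20 and 0.1% BSA · Probe or stimulus – fluorescein-tagged arrestin peptide at 50 nM final · Incubation – compound with beads 12 min RT, then probe 1 h RT · Detection – high-throughput flow cytometry of beads, ex 488, em 535 nm · Evaluation – percent response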
PLCg1 ctr: inhibits human PLC-gamma1 in PLC-beta3 counter-screen; shares compounds with PLCg1 inh; purified PLC-gamma1, fluorogenic substrate, fluorescence; inhibition, % at 12.3 µM; 3,300 compounds, 3.1% hits; AID 743258
PLCbeta3 conf: confirmation of human PLC-beta3 inhibitors | shares compounds with PLCg1 inh | purified PLC-beta3, fluorogenic substrate fluorescence | inhibition, % at 12.3 µM | 3,300 compounds, 1% hits | AID 743261; in the data active = inhibition above about 11%
Active calls of the source: *. Cut-off read from the data, not from the text of the source, unless noted: active = inhibition above about 9.5%; inactive = the rest.

Results for O=C(COc1ccc(S(=O)(=O)N2CCOCC2)cc1)NC1CCCC1 ?
PLCb3 inh: 0.5; PLCg1 inh: 5.8; proCasp3 act: 9.2; sPLA2-III inh: 3.4; procasp7 counter: -0.2; Arrestin-AP2 inh: 10.0

How did O=C(Cc1ccc(Cl)cc1)NN1C(=O)c2ccccc2C1=O do in these assays?
PLCb3 inh: 4.0; PLCg1 inh: 10.6*; proCasp3 act: 8.1; sPLA2-III inh: 5.5; procasp7 counter: -7.4; Arrestin-AP2 inh: 30.8; PLCg1 ctr: -9.0; PLCbeta3 conf: -0.4

Results for C#CCNC(=O)C[C@H]1C[C@@]2(C(=O)OC)C(=C[C@H](C3CCCC3)O[C@@H]2C)N(Cc2ccco2)C1=O ?
PLCb3 inh: 1.2; PLCg1 inh: 1.6; sPLA2-III inh: 2.6

Results for CC1CC(C)CN(C(=O)c2cc3cc(Br)cc(Br)c3o2)C1 (stereo not given) ?
PLCb3 inh: 0.3; PLCg1 inh: -2.1; proCasp3 act: -1.9; sPLA2-III inh: 2.1; procasp7 counter: -1.6; Arrestin-AP2 inh: 5.5

Results for Cn1nc(N)c2c(-c3ccc(Cl)cc3)c(C#N)c(N)nc21 ?
PLCb3 inh: 5.9; PLCg1 inh: 4.1; proCasp3 act: -1.6; sPLA2-III inh: -0.7; procasp7 counter: -10.1; Arrestin-AP2 inh: -0.2

Results for COc1ccc(Cn2c(S(=O)(=O)CC(N)=O)nc3ccccc32)cc1[N+](=O)[O-] ?
proCasp3 act: -6.1; procasp7 counter: 0.7

Results for Brc1ccc(-c2nn3c(-c4ccccc4)nnc3s2)o1 ?
PLCb3 inh: -4.9; PLCg1 inh: -2.0; sPLA2-III inh: 1.6

What do the screens show for `CCOc1ccc(Cl)cc1S(=O)(=O)N1CCN(c2ccc(C)c(C)c2)CC1`?
PLCb3 inh: 2.4; PLCg1 inh: 10.3*; proCasp3 act: 1.4; sPLA2-III inh: -1.3; procasp7 counter: 1.9; Arrestin-AP2 inh: 31.4; PLCg1 ctr: -7.8; PLCbeta3 conf: -3.4

Results for O=C(CC1CCCC1)N[C@@H](Cc1cccnc1)C(=O)N1CCC[C@H]1C(=O)NCCc1ccccc1Cl ?
PLCb3 inh: 1.7; PLCg1 inh: -0.2; sPLA2-III inh: 6.8

What do the screens show for `O=C(CSc1nnc(-c2ccc(Cl)cc2)n1-c1ccccc1)Nc1ccc(Oc2ccccc2)cc1`?
PLCb3 inh: -6.3; PLCg1 inh: -0.6; sPLA2-III inh: 13.7

Results for CCCC1CCC2(CC1)CCC2OC(=O)Nc1c(OC)cccc1OC (stereo not given) ?
PLCb3 inh: -7.5; PLCg1 inh: 2.0; sPLA2-III inh: 10.8

What do the screens show for `O=C(/C=C/Nc1ccc(F)cc1F)c1ccc(Br)cc1`?
PLCb3 inh: 1.2; PLCg1 inh: 12.0*; proCasp3 act: -21.1; sPLA2-III inh: -4.7; procasp7 counter: -14.6; Arrestin-AP2 inh: 7.2; PLCg1 ctr: -67.4; PLCbeta3 conf: -59.8

What do the screens show for `COC(=O)C12C=C3CC(c4ccc(OC)cc4)=C3C(=O)N1Cc1[nH]c3ccccc3c1C2` (stereo not given)?
PLCb3 inh: -48.5; PLCg1 inh: -32.3; sPLA2-III inh: -4.6

How did Cc1ccc(S(=O)(=O)NC2c3cccc4cccc(c34)C2Sc2n[nH]c(N)n2)cc1 (stereo not given) do in these assays?
PLCb3 inh: -2.3; PLCg1 inh: 9.9*; proCasp3 act: 12.0; sPLA2-III inh: -14.6; procasp7 counter: 7.1; Arrestin-AP2 inh: -4.8; PLCg1 ctr: -2.8; PLCbeta3 conf: -2.6

Results for CCCCn1c(N)c(N(CCOC)C(=O)COC(=O)COc2cc(C)ccc2Cl)c(=O)[nH]c1=O ?
PLCb3 inh: -6.8; PLCg1 inh: -0.1; proCasp3 act: 1.5; sPLA2-III inh: -7.1; procasp7 counter: 0.1; Arrestin-AP2 inh: -6.8

How did Cc1ccc(C)c(SCC(=O)NCc2ccco2)c1 do in these assays?
PLCb3 inh: 12.3*; PLCg1 inh: 0.1; proCasp3 act: 7.4; sPLA2-III inh: 3.3; procasp7 counter: -5.9; Arrestin-AP2 inh: -4.8; PLCg1 ctr: -8.4; PLCbeta3 conf: -5.8

Results for CS(=O)(=O)c1ccc(NC(=O)c2cc3c(cc2Cl)N2CCCCCC2=NS3(=O)=O)cc1 ?
PLCb3 inh: -12.9; PLCg1 inh: -7.1; sPLA2-III inh: -2.8; Arrestin-AP2 inh: 20.6

Results for CC(=O)N1CCc2ccccc2C1CC(=O)O (stereo not given) ?
PLCb3 inh: -0.6; PLCg1 inh: 11.3*; proCasp3 act: -8.1; sPLA2-III inh: 1.1; procasp7 counter: -1.2; Arrestin-AP2 inh: 15.5; PLCg1 ctr: 6.6; PLCbeta3 conf: -0.3

Results for O=C(NC(=S)NNC(=O)c1ccccc1[N+](=O)[O-])c1ccccc1 ?
PLCb3 inh: 0.0; PLCg1 inh: 2.5; proCasp3 act: -12.0; sPLA2-III inh: 3.5; procasp7 counter: -22.8; Arrestin-AP2 inh: 5.5

How did Cc1c(CCOC(=O)CC23CC4CC(CC(C)(C4)C2)C3)sc[n+]1CC(=O)c1ccccc1 do in these assays?
PLCb3 inh: 1.0; PLCg1 inh: 6.6; proCasp3 act: 2.0; sPLA2-III inh: 7.0; procasp7 counter: 9.4; Arrestin-AP2 inh: 9.0

Results for COc1ccc(Cl)cc1NC(=O)c1cccc([N+](=O)[O-])c1O ?
PLCb3 inh: 6.2; PLCg1 inh: 10.0*; sPLA2-III inh: -4.0; Arrestin-AP2 inh: -19.1; PLCg1 ctr: -1.8; PLCbeta3 conf: -4.5

Results for CCNC(=S)NN=C1CCC(C(C)(C)C)CC1 (stereo not given) ?
PLCb3 inh: -0.9; PLCg1 inh: 13.0*; proCasp3 act: -9.3; sPLA2-III inh: 7.9; procasp7 counter: 6.6; Arrestin-AP2 inh: 5.4; PLCg1 ctr: -7.2; PLCbeta3 conf: -4.8

What do the screens show for `COC(=O)C12OCC34C(CC5C(C)=C(O)C(=O)CC5(C)C3C(O)C1O)OC(=O)C(OC(=O)C=C(C)C)C24` (stereo not given)?
PLCb3 inh: 6.7; PLCg1 inh: 12.3*; sPLA2-III inh: -3.2; Arrestin-AP2 inh: -1.4; PLCg1 ctr: -1.8; PLCbeta3 conf: -5.9

Compound activity as filed in PubChem.
